# Test results: ChEMBL document CHEMBL4622977, “A CNS-Targeting Prodrug Strategy for Nuclear Receptor Modulators” (J Med Chem, 2020)
# Active and inactive are the calls of the source. The calls are words filed in the database; no cut-off is given here.
# Tests used:
# [1] = AUC (0.5 to 6 hrs) in C57BL/6 mouse serum at 9.14 umol/kg, ip by LC-MS/MS analysis; assay type: ADME, organism-based; design: time upper 6 hr, dose 9.14 umol/kg, time lower 0.5 hr, route intraperitoneal; details: in vivo
# How it was run: (§1)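 Male wild-type C57BL/6 mice (8−10 weeks, n=3 per time point) received parent drug or equimolar prodrug at […] i.p. in DMSO. Brain and serum were collected at 0.5, 2 and 6 h. Parent acid was quantified by LC-MS/MS against vehicle-tissue standard curves with d₆-sobetirome internal standard. AUC0.5–6 h was computed from the time course; mean ± SEM.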
# [2] = mouse, in vivo, ip
# [3] = in vivo; details: C57BL/6, mouse, brain/serum, ip, 9.14 umol/kg
# [4] = Prodrug conversion in C57BL/6 mouse brain assessed as [4-(4-hydroxy-3-iodophenoxy)-3,5-diiodophenyl]acetic acid level at 9.14 umol/kg, ip measured after 1 hr in presence of FAAH inhibitor PF-3845 by LC-MS/MS analysis; assay type: ADME, organism-based; details: in vivo
# How it was run: (§2)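 Male C57BL/6 mice (n=3) received PF-3845 at 1 mg/kg i.p., then prodrug at […] i.p. 1 h later; comparators received prodrug alone. Vehicle was DMSO. Whole brain was taken 1 h after prodrug and homogenized in water with d₆-sobetirome internal standard. It was extracted with EtOAc/MeCN and parent acid was measured by LC-MS/MS; mean ± SEM, 2-tailed unpaired t test.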
# [5] = AUC (0.5 to 6 hrs) in C57BL/6 mouse brain assessed as [4-(4-hydroxy-3-iodophenoxy)-3,5-diiodophenyl]acetic acid level at 9.14 umol/kg, ip by LC-MS/MS analysis; assay type: ADME, organism-based; design: dose 9.14 umol/kg, time upper 6 hr, time lower 0.5 hr, route intraperitoneal; details: in vivo; how it was run: as §1
# [6] = AUC (0.5 to 6 hrs) in C57BL/6 mouse serum assessed as [4-(4-hydroxy-3-iodophenoxy)-3,5-diiodophenyl]acetic acid level at 9.14 umol/kg, ip by LC-MS/MS analysis; assay type: ADME, organism-based; design: dose 9.14 umol/kg, time 0.5-6 hr, route intraperitoneal; details: in vivo; how it was run: as §1
# [7] = Brain to serum concentration ratio, Kp of the compound in C57BL/6 mouse assessed as [4-(4-hydroxy-3-iodophenoxy)-3,5-diiodophenyl]acetic acid level at 9.14 umol/kg, ip by LC-MS/MS analysis; assay type: ADME, organism-based
# How it was run: (§3)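 Brain-to-serum ratio Kp was calculated from brain and serum parent-drug AUC0.5–6 h (ng/g*h). These AUCs came from male C57BL/6 mice (n=3 per time point) given parent drug or equimolar prodrug at […] i.p. in DMSO, sampled at 0.5, 2 and 6 h. Parent acid was quantified by LC-MS/MS with d₆-sobetirome internal standard.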
# [8] = tested on: Mus musculus; assay: In vivo agonist activity at RAR in C57BL/6 mouse assessed upregulation of Adam10 gene expression in brain at 9.14 umol/kg, ip administered once daily for 7 days by Trizol reagent based RT-qPCR analysis; assay type: functional, organism-based
# How it was run: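 Male C57BL/6 mice (n=5) were dosed once daily for 7 days i.p. with parent drug at […], equimolar prodrug, or vehicle. The vehicle was 1:1:8 Kolliphor:NMP:water. Target gene expression was compared between groups per tissue by 2-tailed unpaired t test.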
# [9] = Hepatotoxicity in C57BL/6 mouse assessed effect on Rarres2 gene expression at 9.14 umol/kg, ip administered once daily for 7 days by Trizol reagent based RT-qPCR analysis; details: in vivo, 168 h
# [10] = AUC (0.5 to 6 hrs) in C57BL/6 mouse brain assessed as tazarotenic acid level at 9.14 umol/kg, ip by LC-MS/MS analysis; assay type: ADME, organism-based; design: time lower 0.5 hr, dose 9.14 umol/kg, time upper 6 hr, route intraperitoneal; details: in vivo; how it was run: as §1
# [11] = AUC (0.5 to 6 hrs) in C57BL/6 mouse serum assessed as tazarotenic acid level at 9.14 umol/kg, ip by LC-MS/MS analysis; assay type: ADME, organism-based; design: time lower 0.5 hr, dose 9.14 umol/kg, time upper 6 hr, route intraperitoneal; details: in vivo; how it was run: as §1
# [12] = Brain to serum concentration ratio, Kp of the compound in C57BL/6 mouse assessed as tazarotenic acid level at 9.14 umol/kg, ip by LC-MS/MS analysis; assay type: ADME, organism-based; how it was run: as §3
# [13] = Prodrug conversion in C57BL/6 mouse brain assessed as tazarotenic acid level at 9.14 umol/kg, ip measured after 1 hr in presence of FAAH inhibitor PF-3845 by LC-MS/MS analysis; assay type: ADME, organism-based; details: in vivo; how it was run: as §2
# [14] = AUC (0.5 to 6 hrs) in C57BL/6 mouse brain assessed as GW3965 level at 9.14 umol/kg, ip by LC-MS/MS analysis; assay type: ADME, organism-based; design: dose 9.14 umol/kg, time 0.5-6 hr, route intraperitoneal; details: in vivo, BLD = below limit of detection; how it was run: as §1
# [15] = AUC (0.5 to 6 hrs) in C57BL/6 mouse serum assessed as GW3965 level at 9.14 umol/kg, ip by LC-MS/MS analysis; assay type: ADME, organism-based; design: time 0.5-6 hr, dose 9.14 umol/kg, route intraperitoneal; details: in vivo; how it was run: as §1
# [16] = Prodrug conversion in C57BL/6 mouse brain assessed as GW3965 level at 9.14 umol/kg, ip measured after 1 hr in presence of FAAH inhibitor PF-3845 by LC-MS/MS analysis; assay type: ADME, organism-based; details: in vivo; how it was run: as §2
# [17] = AUC (0.5 to 6 hrs) in C57BL/6 mouse brain assessed as GW7604 level at 9.14 umol/kg, ip by LC-MS/MS analysis; assay type: ADME, organism-based; design: time 0.5-6 hr, dose 9.14 umol/kg, route intraperitoneal; details: in vivo; how it was run: as §1
# [18] = AUC (0.5 to 6 hrs) in C57BL/6 mouse serum assessed as GW7604 level at 9.14 umol/kg, ip by LC-MS/MS analysis; assay type: ADME, organism-based; design: time lower 0.5 hr, dose 9.14 umol/kg, time upper 6 hr, route intraperitoneal; details: in vivo; how it was run: as §1
# [19] = Brain to serum concentration ratio, Kp of the compound in C57BL/6 mouse assessed as GW7604 level at 9.14 umol/kg, ip by LC-MS/MS analysis; assay type: ADME, organism-based; how it was run: as §3
# [20] = Prodrug conversion in C57BL/6 mouse brain assessed as GW7604 level at 9.14 umol/kg, ip measured after 1 hr in presence of FAAH inhibitor PF-3845 by LC-MS/MS analysis; assay type: ADME, organism-based; details: in vivo; how it was run: as §2
structure (smiles),measurement,setting,value
CC(C)(Oc1ccc(CCNC(=O)c2ccc(Cl)cc2)cc1)C(=O)O [BEZAFIBRATE],AUC,[1],420.7 ng·h/g
same,AUC,[2],5.5 ng·h/g
same,Kp,[3],0.013
O=C(O)Cc1cccc(OCCCN(Cc2cccc(C(F)(F)F)c2Cl)CC(c2ccccc2)c2ccccc2)c1,AUC,[1],8853 ng·h/g
same,AUC,[2],1867 ng·h/g
same,Kp,[3],0.21
CNC(=O)Cc1cc(I)c(Oc2ccc(O)c(I)c2)c(I)c1,Drug metabolism,[4],Metabolite_Detected
same,AUC,[5],155.8 ng·h/g
same,AUC,[6],4020 ng·h/g
same,Kp,[7],0.039
CC1(C)CCSc2ccc(C#Cc3ccc(C(=O)O)cn3)cc21 [TAZAROTENIC ACID],AUC,[1],314.5 ng·h/g
same,Activity,[8],inactive
same,AUC,[2],38.5 ng·h/g
same,Kp,[3],0.12
same,Activity,[9],Toxic
CNC(=O)c1ccc(C#Cc2ccc3c(c2)C(C)(C)CCS3)nc1,AUC,[10],104 ng·h/g
same,AUC,[11],51.34 ng·h/g
same,Kp,[12],2.03
same,Drug metabolism,[13],Metabolite_Notdetected
same,Activity,[8],Active
same,Activity,[9],Non-Toxic
CC/C(=C(\c1ccc(O)cc1)c1ccc(/C=C/C(=O)O)cc1)c1ccccc1,AUC,[1],169.3 ng·h/g
same,AUC,[2],228.2 ng·h/g
same,Kp,[3],1.35
Cc1cc(OCC(=O)O)cc(C)c1Cc1cc(C#Cc2ccc([N+](=O)[O-])cc2)c(O)c(C(C)C)c1,AUC,[1],756.9 ng·h/g
same,AUC,[2],11.9 ng·h/g
same,Kp,[3],0.016
CNC(=O)Cc1cccc(OCCCN(Cc2cccc(C(F)(F)F)c2Cl)CC(c2ccccc2)c2ccccc2)c1,AUC,[14],Bld
same,AUC,[15],155.4 ng·h/g
same,Drug metabolism,[16],Metabolite_Notdetected
CC/C(=C(\c1ccc(O)cc1)c1ccc(/C=C/C(=O)NC)cc1)c1ccccc1,AUC,[17],18.03 ng·h/g
same,AUC,[18],17.77 ng·h/g
same,Kp,[19],1.01
same,Drug metabolism,[20],Metabolite_Notdetected
